Reference: ChEMBL document CHEMBL2069215, “Synthesis and biological evaluation of novel triazoles and isoxazoles linked 2-phenyl benzothiazole as potential anticancer agents” (Bioorg Med Chem Lett, 2012)
Activity calls are given as the source filed them. The rule behind the calls is not given here.

What was measured:
A549 = test: Cytotoxicity against human A549 cells after 24 hrs by MTT assay; format: functional, cell-based; settings: A549, 24 h
In short: (§1)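 A549 lung adenocarcinoma, Colo-205 colon and MCF-7 breast carcinoma cells were exposed to compounds at 1 to 64 µM for 24 h. Viability was read by MTT assay, and IC50 values were derived from it.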

MCF7 = test: Cytotoxicity against human MCF7 cells after 24 hrs by MTT assay; format: functional, cell-based; settings: MCF7, 24 h; in short: as §1
MCF-10A = test: Cytotoxicity against human MCF10A cells after 24 hrs by MTT assay; format: cell-based
COLO 205 [1] = test: Cytotoxicity against human COLO205 cells after 24 hrs by MTT assay; format: functional, cell-based; settings: COLO 205, 24 h; in short: as §1
COLO 205 [2] = test: Induction of apoptosis in human COLO205 cells assessed as accumulation at G0 phase at 16 uM after 24 hrs by FACS analysis (reference value: 2.28%); format: functional
In short: (§2)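 Colo-205 human colon cancer cells were exposed to 8 or 16 µM for 24 h alongside untreated controls. They were then analysed by flow cytometry (FACS) for cell-cycle distribution as percent of cells in G0, G1, S and G2/M. The G0 population was taken as apoptotic cells.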

COLO 205 [3] = test: Cell cycle arrest in human COLO205 cells assessed as accumulation at G2/M phase at 16 uM after 24 hrs by FACS analysis (reference value: 23.09 +/- 1.01%); format: functional; in short: as §2
COLO 205 [4] = test: Cell cycle arrest in human COLO205 cells assessed as accumulation at G1 phase at 16 uM after 24 hrs by FACS analysis (reference value: 71.02 +/- 1.00%); format: functional; in short: as §2
COLO 205 [5] = test: Induction of apoptosis in human COLO205 cells assessed as accumulation at G0 phase at 8 uM after 24 hrs by FACS analysis (reference value: 2.28%); format: functional; in short: as §2
COLO 205 [6] = test: Cell cycle arrest in human COLO205 cells assessed as accumulation at S phase at 8 uM after 24 hrs by FACS analysis (reference value: 3.56 +/- 0.40%); format: functional; in short: as §2
COLO 205 [7] = test: Cell cycle arrest in human COLO205 cells assessed as accumulation at G2/M phase at 8 uM after 24 hrs by FACS analysis (reference value: 23.09 +/- 1.01%); format: functional; in short: as §2
COLO 205 [8] = test: Cell cycle arrest in human COLO205 cells assessed as accumulation at S phase at 16 uM after 24 hrs by FACS analysis (reference value: 3.56 +/- 0.40%); format: functional; in short: as §2
COLO 205 [9] = test: Cell cycle arrest in human COLO205 cells assessed as accumulation at G1 phase at 8 uM after 24 hrs by FACS analysis (reference value: 71.02 +/- 1.00%); format: functional; in short: as §2
COLO 205 [10] = test: Induction of apoptosis in human COLO205 cells assessed as degradation of procaspase 9 at 8 uM after 24 hrs by Western blot analysis; format: functional, cell-based
In short: (§3)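 Colo-205 cells were treated at 8 or 16 µM for 24 h and lysed. Western blots of the lysates were probed with antibodies to procaspase-8, procaspase-9, active caspase-3 and cleaved (active) PARP.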

COLO 205 [11] = test: Induction of apoptosis in human COLO205 cells assessed as degradation of procaspase 8 at 8 uM after 24 hrs by Western blot analysis; format: functional, cell-based; in short: as §3
COLO 205 [12] = test: Induction of apoptosis in human COLO205 cells assessed as increase in PARP expression at 8 uM after 24 hrs by Western blot analysis; format: functional, cell-based; in short: as §3
COLO 205 [13] = test: Induction of apoptosis in human COLO205 cells assessed as increase in caspase 3 expression at 8 uM after 24 hrs by Western blot analysis; format: functional, cell-based; in short: as §3

| SMILES | IC50 (A549) [µM] | IC50 (MCF7) [µM] | IC50 (MCF-10A) [µM] | IC50 (COLO 205 [1]) [µM] | Activity (COLO 205 [2]) [%] | Activity (COLO 205 [3]) [%] | Activity (COLO 205 [4]) [%] | Activity (COLO 205 [5]) [%] | Activity (COLO 205 [6]) [%] | Activity (COLO 205 [7]) [%] | Activity (COLO 205 [8]) [%] | Activity (COLO 205 [9]) [%] | Activity (COLO 205 [10]) | Activity (COLO 205 [11]) | Activity (COLO 205 [12]) | Activity (COLO 205 [13]) |
| --- | --- | --- | --- | --- | --- | --- | --- | --- | --- | --- | --- | --- | --- | --- | --- | --- |
| c1ccc(-n2cc(COc3ccccc3-c3nc4ccccc4s3)nn2)cc1 | 16.4 | 26.2 | 36.4 | 16.6 |  |  |  |  |  |  |  |  |  |  |  |  |
| Fc1ccccc1-c1cc(COc2ccccc2-c2nc3ccccc3s2)on1 | 22.5 | 23.9 | 42.5 | 18.3 |  |  |  |  |  |  |  |  |  |  |  |  |
| Cc1ccc(-c2cc(COc3ccccc3-c3nc4ccccc4s3)on2)cc1 | 16.4 | 27.5 | 26.4 | 14.2 |  |  |  |  |  |  |  |  |  |  |  |  |
| Fc1ccc(-n2cc(COc3ccccc3-c3nc4ccccc4s3)nn2)cc1Cl | 16.3 | 27.3 | 26.3 | 14.4 |  |  |  |  |  |  |  |  |  |  |  |  |
| FC(F)(F)C(F)(F)C(F)(F)C(F)(F)C(F)(F)C(F)(F)C(F)(F)C(F)(F)CCn1cc(COc2ccccc2-c2nc3ccccc3s2)nn1 | 13.1 | 19.2 | 33.1 | 12.2 | 34.45 | 15.18 | 46.57 | 3.3 | 4.43 | 20.22 | 3.79 | 72 |  |  |  |  |
| COc1ccc(-c2nc3cc(F)ccc3s2)cc1OC | 15.9 | 20.2 | 25.2 | 13.9 | 27.17 | 15.6 | 52.82 | 4.15 | 3.21 | 22.5 | 4.31 | 70.04 |  |  |  |  |
| Brc1ccc(-c2cc(COc3ccccc3-c3nc4ccccc4s3)on2)cc1 | 19.2 | 20 | 29.2 | 16.4 |  |  |  |  |  |  |  |  |  |  |  |  |
| COc1cc(-c2cc(COc3ccccc3-c3nc4ccccc4s3)on2)cc(OC)c1OC | 22.9 | 25.6 | 42.9 | 17.5 |  |  |  |  |  |  |  |  |  |  |  |  |
| FC(F)(F)c1cccc(-n2cc(COc3ccccc3-c3nc4ccccc4s3)nn2)c1 | 11.1 | 18.9 | 31.1 | 10.8 | 40.7 | 10.67 | 45.77 | 4.02 | 3.37 | 21.68 | 2.68 | 70.91 | Active | Active | Active | Active |
| FC(F)(F)Oc1ccc(-c2cc(COc3ccccc3-c3nc4ccccc4s3)on2)cc1 | 23.9 | 26.6 | 43.9 | 19.9 |  |  |  |  |  |  |  |  |  |  |  |  |
| Fc1ccc(-n2cc(COc3ccccc3-c3nc4ccccc4s3)nn2)cc1 | 23.3 | 26.2 | 33.3 | 18.9 |  |  |  |  |  |  |  |  |  |  |  |  |
| Clc1ccc(-c2cc(COc3ccccc3-c3nc4ccccc4s3)on2)cc1 | 18.8 | 23.8 | 38.8 | 16.4 |  |  |  |  |  |  |  |  |  |  |  |  |
| FC(F)(F)C(F)(F)C(F)(F)C(F)(F)C(F)(F)C(F)(F)CCn1cc(COc2ccccc2-c2nc3ccccc3s2)nn1 | 15.1 | 19.8 | 35.1 | 14.2 | 11.91 | 22.3 | 61.36 | 2.72 | 3.09 | 20.53 | 4.42 | 73.66 |  |  |  |  |
| COc1ccc(-c2cc(COc3ccccc3-c3nc4ccccc4s3)on2)cc1 | 24.1 | 22.1 | 34.1 | 20.7 |  |  |  |  |  |  |  |  |  |  |  |  |
